Source: PubChem BioAssay (several laboratories)
H9c2 TAG inh = inhibitors of triacylglycerol accumulation, primary screen, cell-based, uHTS, fluorescence, H9c2; H9c2 cells, Nile Red lipid (TAG) fluorescence; cells loaded with 200 µM oleic acid; inhibition, % at 12.5 µM; hit rate 0.66% among 230,000; AID 651582, 2012;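 active = pattern-corrected inhibition of lipid staining of at least 50% with the nuclear-stain viability signal not falling by more than 50%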;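 note: 0% = DMSO wells and 100% = triacsin C control wells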
MC4R ag barr = MC4R agonists recruiting beta-arrestin, primary screen, cell-based, luminescence, agonist arm of biased-ligand search | AID 540308, 2011 | activation, % at 8.9 µM | hit rate 0.98% among 360,000 | U2OS MC4R beta-arrestin complementation; percent of melanotan II response, DMSO zero | Melanocortin receptor 4 (Homo sapiens), P32245;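 active = activation above a per-plate cutoff, the mean activation of sample wells on that plate plus 3 SD, cut at about 8% in these data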
TbMetRS inhib = T. brucei MetRS inhibitors, primary screen, biochemical, luminescence; methionyl-tRNA synthetase (Trypanosoma brucei brucei); hit rate 0.4% among 360,000; inhibition, % at 11.9 µM; AID 624268, 2012; purified T. brucei MetRS, ATP depletion, Kinase-Glo luminescence;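 active = inhibition above a per-plate cutoff of the control wells' mean inhibition plus 3 SD, cut at about 5.5% in these data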;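 note: 0% = DMSO wells median and 100% = median of wells with control inhibitor compound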
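Assay system: T. brucei methionyl-tRNA synthetase, purified | Medium: HEPES buffer with MgCl2, KCl, DTT, spermine, BSA, pyrophosphatase | Compound: 11.9 µM single point | Incubation: 15 min enzyme-compound preincubation, 2 h reaction, 10 min detection, 25 °C | Measured by: Kinase-Glo luciferase luminescence reporting remaining unconsumed ATP | Measure: % inhibition normalized to control-well medians | Replication: Singlicate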
MC4R antagonist = MC4R antagonists of cAMP signaling, primary screen, cell-based, TR-FRET, antagonist arm of biased-ligand search; hit rate 0.48% among 360,000; MC4R-expressing cells, MTII-stimulated cAMP, LANCE TR-FRET; Melanocortin receptor 4 (Homo sapiens), P32245; inhibition, % at 6.5 µM;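 active = inhibition above its plate's cutoff, the mean of tested wells on that plate plus 3 SD, cut at about 29% in these data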;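 note: 0% = Melanotan II alone and 100% = Melanotan II plus saturating MCL0020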
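Material: human MC4R-expressing U2OS cells. Probe or stimulus: Melanotan II challenge. Dosing: 6.5 µM single dose. Times: 30-min compound, 1-h challenge, 1-h detection, room temperature. Technique: TR-FRET with Eu-cAMP and labeled anti-cAMP, 671 nm. Replication: singlicate.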
aDG glyco up = activators of alpha-DG glycosylation, primary screen, uHTS, Pro5-aDG cells, AlphaScreen | hit rate 0.22% among 360,000 | alpha-DG glycosylation AlphaScreen (IIH6); 0% Pro5, 100% B10-LARGE cell signal | AID 624168, 2012 | activation, % at 10 µM;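 active = activation of at least 8% versus controls, or a plate z-score of at least 8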;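 note: Pro5 are CHO cells carrying HIG-tagged alpha-DG that lacks glycosylation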
NTR1 agonist = agonists of human NTR1, primary screen, imaging, U2OS cells, beta-arrestin-GFP, high content. Neurotensin receptor type 1 (Homo sapiens), P30989. NTR1-U2OS beta-arrestin-GFP spot imaging, agonist mode. activation, % at 20 µM. hit rate 0.17% among 330,000. AID 493036, 2011;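 active = activation at or above 40% of the spot to cytoplasm intensity ratio, with at least 20 cells analyzed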;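 note: 0% = DMSO without peptide and 100% = 100 nM NTR1 peptide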
H9c2 TAG conf = triacylglycerol accumulation inhibitors, retest, confirmation, cell-based, single concentration, Nile Red fluorescence, H9c2; shares compounds with H9c2 TAG inh; H9c2 lipid accumulation; cells loaded with 200 µM oleic acid; inhibition, % at 12.5 µM; hit rate 71% among 990; AID 651629, 2012;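 active = mean inhibition across replicates of 40% or more; inactive = mean inhibition below 40%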;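 note: plate controls were DMSO only wells for no effect and Triacsin C treated wells for full effect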
* marks the source's active call; other numbers are inactive results; · = no result shown. A selection: hits, their analogues and other compounds. The true share with any hit is near 2.4%.

SMILES | H9c2 TAG inh | MC4R ag barr | TbMetRS inhib | MC4R antagonist | aDG glyco up | NTR1 agonist | H9c2 TAG conf
c1cc2c(cc1-c1ccc3c(c1)OCO3)CNCc1cnnn1-2 | · | · | 1 | · | 0 | · | ·
CCCCn1c(N)c(C(=O)NCc2cccs2)c2nc3ccccc3nc21 | 67* | 5 | 1 | -4 | 1 | 8 | 1
O=P(O)(O)CN1CCNCCN(CP(=O)(O)O)CCNCC1 | 57* | 0 | 0 | 2 | 0 | · | 63*
CCOC(=O)C(NC(=O)CC)(Nc1ccc(C(O)(C(=O)OCC)C(F)(F)F)cc1C)C(F)(F)F (stereo unspecified) | 55* | -1 | -1 | -2 | 0 | 0 | 23
N[C@@H](Cc1c[nH]c2ccccc12)c1nnc(SCc2ccccc2)o1 | 18 | 0 | 0 | 0 | 0 | 0 | ·
O=S(=O)(c1ccc(Cl)cc1)N1Cc2cc(Br)ccc2-n2nncc2C1 | · | · | -1 | · | 0 | · | ·
COC(=O)C1=C(c2ccccc2OCc2ccccc2)C[C@@H]2CC[C@H]1N2C(=O)NCc1ccc(OC)c(OC)c1 | 56* | -2 | 0 | 14 | 0 | 4 | 28
COc1ccc(S(=O)(=O)N2Cc3cnnn3-c3ccccc3C2C#N)cc1 (stereo unspecified) | 4 | -1 | 0 | -1 | 0 | · | ·
